In ChEMBL document CHEMBL1132659, “Novel 2-phenylimidazo[1,2-a]pyridine derivatives as potent and selective ligands for peripheral benzodiazepine receptors: synthesis, binding affinity, and in vivo studies” (J Med Chem, 1999):

How the values were obtained:
[1] = biological target: GABA-A receptor; anion channel; assay: Affinity benzodiazepine receptor as ability to displace [3H]flunitrazepam from binding to membrane preparations from rat cerebral cortex.; type: tissue-based
Summary of the method: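 Rat cerebral cortex homogenised in ice-cold 50 mM Tris-HCl pH 7.4, centrifuged twice at 20000g and resuspended; 0.4-0.5 mg protein incubated with 0.5 nM [3H]flunitrazepam for 60 min at 0 °C. Filtration, then scintillation counting. Nonspecific binding defined with 5 μM diazepam. pIC50 from means of 3 experiments run in duplicate.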

Translocator protein [2] = biological target: T1, Translocator protein (Rattus norvegicus, UniProt P16257); assay: Displacement of [3H]-PK 11195 from peripheral-type benzodiazepine receptor of rat cerebral cortex membranes; type: cell membranes, Membrane
Translocator protein [3] = biological target: T1, Translocator protein; assay: Displacement of [3H]-PK 11195 from peripheral-type benzodiazepine receptor of rat ovary membranes; type: cell membranes, Female gonad, Membrane
[4] = biological target: T2, GABA-A receptor; alpha-1/beta-2/gamma-2 (Homo sapiens) (UniProt P14867+P47870+P18507); assay: Modulatory activity against human GABA-A receptor alpha-1-beta-2-gamma-2 subunits expressed in Xenopus laevis Oocytes at 100 uM; type: cell-based
Summary of the method: (§1)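 Xenopus stage V–VI oocytes, defolliculated with collagenase, nuclear-injected with α1, β2, γ2 cDNAs and cultured at 19 °C. Two-electrode voltage clamp at -70 mV began about 24 h later, under MBS perfusion at room temperature. Drug applied for 20 s; value is percent change of the current evoked by GABA EC20 (2-10 μM). Means from 6–14 oocytes ± SEM.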

[5] = biological target: T2, GABA-A receptor; alpha-1/beta-2/gamma-2 (Homo sapiens); assay: Modulatory activity against human GABA-A receptor alpha-1-beta-2-gamma-2 subunits expressed in Xenopus laevis Oocytes at 50 uM; type: cell-based; summary of the method: as §1
[6] = biological target: T2, GABA-A receptor; alpha-1/beta-2/gamma-2 (Homo sapiens); assay: Modulatory activity against human GABA-A receptor alpha-1-beta-2-gamma-2 subunits expressed in Xenopus laevis Oocytes at 10 uM; type: cell-based; summary of the method: as §1

T1 sequence (P16257 whole entry, looked up): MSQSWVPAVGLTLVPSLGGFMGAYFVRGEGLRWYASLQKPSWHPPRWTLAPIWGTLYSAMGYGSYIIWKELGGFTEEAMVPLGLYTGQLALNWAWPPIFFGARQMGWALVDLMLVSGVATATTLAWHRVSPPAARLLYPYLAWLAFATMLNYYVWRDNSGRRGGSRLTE

Row | SMILES | pIC50 [1] | IC50 (Translocator protein [2]) | IC50 (Translocator protein [3]) | Activity [4] | Activity [5] | Activity [6]
1 | CCCN(CCC)C(=O)Cc1c(-c2ccc(Cl)cc2)nc2c(NC(C)=O)cccn12 | 4.09 | 0.01 µM | 0.0331 µM | – | – | –
2 | CCC(C)N(C)C(=O)c1cc2ccccc2c(-c2ccccc2Cl)n1 (configuration not stated) [PK-11195] | 4.67 | – | – | 91 | 4.3 | -16
3 | CCCN(CCC)C(=O)Cc1c(-c2ccccc2)nc2ccc(C(N)=O)cn12 | 5.58 | 0.457 µM | 0.302 µM | – | – | –
4 | CCCCCCN(CCCCCC)C(=O)Cc1c(-c2ccc(Cl)cc2)nc2ccccn12 | 3.83 | 0.182 µM | 0.178 µM | – | – | –
5 | CCCN(CCC)C(=O)Cc1c(-c2ccccc2)nc2c(N)cccn12 | 5.27 | 0.00427 µM | 0.00575 µM | – | – | –
6 | CCCCN(CCCC)C(=O)Cc1c(-c2ccccc2)nc2ccccn12 | 6.3 | 0.017 µM | 0.0229 µM | < 58.2 | < 44.6 | 17.4
7 | CCCN(CCC)C(=O)Cc1c(-c2ccccc2)nc2ccc(C(=O)OC)cn12 | 4.92 | 0.0166 µM | 0.0269 µM | 11.6 | 11.4 | 17.1
8 | CCCN(CCC)C(=O)Cc1c(-c2ccccc2)nc2ccc([N+](=O)[O-])cn12 | 5.47 | 0.00759 µM | 0.00776 µM | – | – | –
9 | CCCN(CCC)C(=O)Cc1c(-c2ccccc2)nc2ccccn12 | 6.28 | 0.1 µM | 0.0955 µM | – | – | –
10 | CCCN(CCC)C(=O)Cc1c(-c2ccc(Cl)cc2)nc2c(N)cccn12 | 5.07 | 0.00631 µM | 0.00457 µM | – | – | –
11 | CCCN(CCC)C(=O)Cc1c(-c2ccccc2)nc2c(Cl)cccn12 | 4.59 | 0.0229 µM | 0.0158 µM | – | – | –
12 | CCCN(CCC)C(=O)Cc1c(-c2ccccc2)nc2c(C)cccn12 | 4.85 | 0.02 µM | 0.0417 µM | – | – | –
13 | CCCNC(=O)Cc1c(-c2ccccc2)nc2ccccn12 | 6.09 | 2 µM | 2 µM | – | – | –
14 | CCCN(CCC)C(=O)Cc1c(-c2ccc(Cl)cc2)nc2c(Cl)cc(C(F)(F)F)cn12 | 5 | 0.00182 µM | 0.00282 µM | – | – | –
15 | CCCN(CCC)C(=O)Cc1c(-c2ccc(Cl)cc2)nc2c(Br)cc(Br)cn12 | 5 | 0.000794 µM | 0.00158 µM | – | – | –
16 | CCCN(CCC)C(=O)Cc1c(-c2ccc(Cl)cc2)nc2c(Cl)cc(Cl)cn12 [ALPDEM] | 2.4 | 0.001 µM | 0.00263 µM | – | – | –

Row | SMILES | pIC50 [1] | IC50 (Translocator protein [2]) | IC50 (Translocator protein [3]) | Activity [4] | Activity [5] | Activity [6]
17 | CCCN(CCC)C(=O)Cc1c(-c2ccccc2)nc2c(NC(C)=O)cccn12 | 4.96 | 0.257 µM | 0.447 µM | – | – | –
18 | CCN(CC)C(=O)Cc1c(-c2ccccc2)nc2ccccn12 | 5.68 | 0.437 µM | 0.525 µM | – | – | –
19 | CCCN(CCC)C(=O)Cc1c(-c2ccc(Cl)cc2)nc2ccccn12 | 7.19 | 0.01 µM | 0.0331 µM | – | – | –
20 | CCCN(CCC)C(=O)Cc1c(-c2ccccc2)nc2c(OC)cccn12 | 5.27 | 0.0468 µM | 0.049 µM | – | – | –
21 | CCCN(CCC)C(=O)Cc1c(-c2ccccc2)nc2c(C)cc(Br)cn12 | 4.27 | 0.00162 µM | 0.00263 µM | – | – | –
22 | CCCN(CCC)C(=O)Cc1c(-c2ccc(Cl)cc2)nc2c(NC)cccn12 | 4 | 0.00372 µM | 0.00794 µM | – | – | –
23 | CCCN(CCC)C(=O)Cc1c(-c2ccc(Cl)cc2)nc2c([N+](=O)[O-])cccn12 | 5 | 0.00575 µM | 0.00871 µM | – | – | –
24 | CCCN(CCC)C(=O)Cc1c(-c2ccccc2)nc2c([N+](=O)[O-])cccn12 | 4.8 | 0.0851 µM | 0.12 µM | – | – | –
25 | CCCN(CCC)C(=O)Cc1c(-c2ccccc2)nc2c(Cl)cc(Cl)cn12 | 2.4 | 0.00302 µM | 0.00427 µM | – | – | –
26 | CCCN(CCC)C(=O)Cc1c(-c2ccc(Cl)cc2)nc2c(OC)cccn12 | 4.19 | 0.0166 µM | 0.0209 µM | – | – | –
27 | CCCNC(=O)Cc1c(-c2ccc(Cl)cc2)nc2ccccn12 | 6.93 | 0.589 µM | 1.62 µM | – | – | –
28 | CCCN(CCC)C(=O)Cc1c(-c2ccc(Cl)cc2)nc2c(Cl)cccn12 | 2.4 | 0.00427 µM | 0.00741 µM | -15.2 | -6.1 | 4.5
29 | CCCN(CCC)C(=O)Cc1c(-c2ccc(Cl)cc2)nc2c(C)cccn12 | 2.4 | 0.00141 µM | 0.00282 µM | < -44.3 | < -38.7 | -9.6
30 | CCCCN(CCCC)C(=O)Cc1c(-c2ccc(Cl)cc2)nc2ccccn12 | 7.04 | 0.00589 µM | 0.0105 µM | < 23.9 | < 35 | < 23.2
31 | CCCCNC(=O)Cc1c(-c2ccccc2)nc2c(Cl)cc(Cl)cn12 | 4 | 0.295 µM | 0.389 µM | – | – | –
32 | CCCCCCN(CCCCCC)C(=O)Cc1c(-c2ccccc2)nc2ccccn12 | 3.93 | 0.0191 µM | 0.0132 µM | – | – | –
